According to PubChem BioAssay:
Records with an inconclusive call do not appear.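 Rule for the calls, unless noted: active = viability at or below 27.92% in each of two runs, the all-compound median minus 4 SD; inconclusive = no clear call, values can overlap the other calls; inactive = the rest.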

Experiments:
[1] = S. cerevisiae growth inhibition in permissive medium (OD615), pilot counter-assay for S. cerevisiae lifespan shortening project, permissive growth control (AID 705;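 active = growth inhibition above 25% in both replicates, a cutoff set 3 SD above the mean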); settings: OD615, 24 h, at 10 µM, stronger effect = higher value
Outline: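 System: engineered DeaD yeast; Medium: permissive raffinose/galactose medium; Compound dosing: 10 µM single dose, 0.25% DMSO; Incubation: 4 h cell pre-growth, 24 h exposure at 30 °C; Technique: OD at 615 nm; Evaluation: growth inhibition from lowered OD615 after 24 h.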

[2] = S. cerevisiae growth inhibition in restrictive medium, OD615, pilot screen, restrictive growth control, yeast lifespan reduction project (AID 706;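 active = growth inhibition above a set limit, 3 SD over mean compound inhibition, in both replicates, cut at about 43% in these data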;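 note: modified DeaD lifespan yeast strain shifted to restrictive glucose medium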); settings: OD615, 48 h, at 10 µM, stronger effect = higher value
Outline: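 Material: modified S. cerevisiae; buffer or medium: CSMM-D glucose medium; doses: one concentration, 10 µM final, 0.25% DMSO; incubation: 48 h compound exposure at 30 °C; detection: optical density at 615 nm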

[3] = doxorubicin toxicity protection in MRP-1 cells – H69AR cells, CellTiter-Glo, duplicate, MRP-1 activator project, pilot screen (AID 807;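 active = viability increase at or above a cutoff of the median across tested compounds plus 3 SD, cut at about 8.5% in these data, passing the limit was not always enough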;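 note: compound pretreatment 18-22 h then 72 h combined with doxorubicin; 0% = doxorubicin alone and 100% = vehicle without doxorubicin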); settings: H69AR viability with doxorubicin, CellTiter-Glo luminescence; at 10 µM; stronger effect = higher value
[4] = viability of HCT116 without oncogenic beta-catenin – human colon tumor cells, pilot screen (AID 823;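 active = cell viability at or below a set limit in both duplicate runs, the limit being the all-compound median minus 4 SD, cut at about 23% in these data, passing the limit was not always enough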;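 note: 0% = wells killed by 20 µM Hyamine and 100% = untreated DMSO cell wells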); settings: HCT116 beta-catenin knockout viability, CellTiter-Glo, 60 h; at 10 µM; stronger effect = lower value
[5] = viability of PTEN-null HCT116 cells – cell-based, HCT116 clonal line, CellTiter-Glo, pilot screen (AID 824); settings: HCT116 PTEN-deleted viability, 60 h, at 10 µM, stronger effect = lower value;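 note: 0% = 20 µM Hyamine control and 100% = vehicle cell control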
[6] = RAM pathway blockade in budding yeast – dse1pr::URA3 reporter, 5-FOA selection, pilot screen (AID 869;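 active = inhibition over a set limit, the all-compound mean plus 3 SD, in both replicate runs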;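 note: 0% = DMSO wells with no growth and 100% = 10 µM 1-NA-PP1 with full growth; RAM network block rescues cells from 5-FOA so hits raise OD615 growth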); settings: S. cerevisiae dse1pr::URA3 5-FOA growth, OD615, 2 d; at 10 µM; stronger effect = higher value; strain carries analog-sensitive mutant Cbk1 kinase
[7] = RAM signaling pathway blockade in yeast – S. cerevisiae, Pdr1DBD-CYC8 efflux-inhibited sensitized strain, primary screen (AID 1298;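 active = RAM network inhibition above 8.4% in each of two replicates, 3 SD over the compound average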;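 note: 0% = DMSO untreated cells without growth and 100% = 10 µM 1-NA-PP1 full growth; higher means more yeast growth rescued from 5-FOA killing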); settings: S. cerevisiae cbk1-as DSE1-URA3 strain, 5-FOA growth OD615, 2 d; at 50 µM; stronger effect = higher value

CC(=O)c1coc2ccc(OCCN3CCCCC3)cc12
inactive: growth inhibition [1] -8.68% | growth inhibition [2] -18.4% | viability increase [3] -3.83% | viability [4] 85.2% | viability [5] 85.8% | inhibition [6] 0.64% | RAM network inhibition [7] 2.59%

CCc1cc(C(=O)COc2ccccc2F)c(O)cc1O
inactive: growth inhibition [1] -11.9% | growth inhibition [2] 11.9% | viability increase [3] -2.43% | viability [4] 96.1% | viability [5] 99.5% | inhibition [6] -0.155% | RAM network inhibition [7] -0.21%

CCn1cc(C2=NC(c3ccccc3)CO2)c2ccccc21 (stereo not drawn)
inactive: growth inhibition [1] -11% | growth inhibition [2] -8.14% | viability increase [3] -4.95% | viability [4] 91.6% | viability [5] 83.3% | inhibition [6] 1.46% | RAM network inhibition [7] 0.69%

Cc1ccccc1NS(=O)(=O)c1cccc(-c2nnc(-c3ccccc3)o2)c1
inactive: growth inhibition [1] -8.74% | growth inhibition [2] -5.78% | viability increase [3] -0.75% | viability [4] 93.6% | viability [5] 85.7% | inhibition [6] 3.65% | RAM network inhibition [7] 4.08%

CCOC(=O)N1CCN(C(=O)c2cc3c(-c4ccc(Cl)cc4)nn(C)c3s2)CC1
inactive: growth inhibition [1] -5.13% | growth inhibition [2] 4.77% | viability increase [3] -6.02% | viability [4] 55.8% | viability [5] 49.2% | inhibition [6] 0.47% | RAM network inhibition [7] 1.8%

CCCCn1c(CNC(=O)C(C)(C)C)nc2ccccc21
inactive: growth inhibition [1] -11.1% | growth inhibition [2] -12% | viability increase [3] -1.15% | viability [4] 98% | viability [5] 98.9% | inhibition [6] 0.25% | RAM network inhibition [7] 5.15%

COc1cccc2cc3c(=O)n(-c4ccccc4)nc-3oc12
inactive: growth inhibition [1] -29.6% | growth inhibition [2] -20.8% | viability increase [3] -7.1% | viability [4] 97.2% | viability [5] 92.1% | inhibition [6] 2.73% | RAM network inhibition [7] 3.19%

COc1ccc(OC)c(NC2c3ccccc3C(=O)N2Cc2ccc3c(c2)OCO3)c1 (stereo not drawn)
inactive: growth inhibition [1] -0.33% | growth inhibition [2] -3.93% | viability increase [3] -0.47% | viability [4] 98% | viability [5] 90% | inhibition [6] 0.2% | RAM network inhibition [7] 5.4%

CCOC(=O)N1CCC(NC(=O)Cn2nc(Cc3ccncc3)c3ccccc3c2=O)CC1
inactive: growth inhibition [1] -6.68% | growth inhibition [2] 3.71% | viability increase [3] -0.79% | viability [4] 94% | viability [5] 95.7% | inhibition [6] -0.58% | RAM network inhibition [7] 0.52%

CCOC(=O)c1ccc(N2C(=O)CC(N3CCN(Cc4ccccc4)CC3)C2=O)cc1 (stereo not drawn)
inactive: growth inhibition [1] -18.6% | growth inhibition [2] -15.4% | viability increase [3] 0.7% | viability [4] 101% | viability [5] 103% | inhibition [6] 0.175% | RAM network inhibition [7] 2.65%

c1ccc(OCc2nn3c(-c4ccccn4)nnc3s2)cc1
inactive: growth inhibition [1] 7.46% | growth inhibition [2] 34% | viability increase [3] 0.02% | viability [4] 104% | viability [5] 94% | inhibition [6] 1.48% | RAM network inhibition [7] 2.54%

CN(c1ccccc1)S(=O)(=O)c1cccc(C(=O)N2CCN(c3ccccn3)CC2)c1
inactive: growth inhibition [1] 2.2% | growth inhibition [2] 4.43% | viability increase [3] -0.97% | viability [4] 81% | viability [5] 86.1% | inhibition [6] -0.145% | RAM network inhibition [7] -1.92%

Cc1ccccc1OCC(=O)Nc1ccccc1N1CCOCC1
inactive: growth inhibition [1] -1.63% | growth inhibition [2] 6.71% | viability increase [3] -5.31% | viability [4] 91.7% | viability [5] 84.7% | inhibition [6] 1.22% | RAM network inhibition [7] 6.55%

CNC(=O)c1c(NC(=O)c2ccc(S(=O)(=O)N3CCOCC3)cc2)sc2c1CCC2
inactive: growth inhibition [1] -0.09% | growth inhibition [2] -0.055% | viability increase [3] -0.97% | viability [4] 95.9% | viability [5] 91.8% | inhibition [6] 0.78% | RAM network inhibition [7] 4.58%

Cn1c(-n2c(CCN3C(=O)c4ccccc4C3=O)nc3ccccc3c2=O)nc2ccccc21
inactive: growth inhibition [1] 1.63% | growth inhibition [2] -2.29% | viability increase [3] -4.94% | viability [4] 68.2% | viability [5] 81.2% | inhibition [6] 0.65% | RAM network inhibition [7] 2.45%

CC(C)c1ccc(N(CC(=O)O)S(=O)(=O)c2cccnc2)cc1
inactive: growth inhibition [1] -2% | growth inhibition [2] 8.54% | viability increase [3] -1.28% | viability [4] 93.3% | viability [5] 98.7% | inhibition [6] -0.135% | RAM network inhibition [7] -1.88%

CC1CCc2c(sc3nc(SCc4nc(-c5ccccc5)no4)n(C)c(=O)c23)C1 (stereo not drawn)
inactive: growth inhibition [1] -3.38% | growth inhibition [2] -5.98% | viability increase [3] 1.25% | viability [4] 94% | viability [5] 89% | inhibition [6] 2.21% | RAM network inhibition [7] 2.32%

Cc1cc2c(cc(C(=O)N3CCC(C(=O)NC4CCCC4)CC3)n2Cc2c(F)cccc2Cl)o1
inactive: growth inhibition [1] -3.7% | growth inhibition [2] -5.26% | viability increase [3] -1.51% | viability [4] 62% | viability [5] 54.8% | inhibition [6] 0.72% | RAM network inhibition [7] 3.45%

COc1ccccc1-c1c(C)nn2c(C)cc(C)nc12
inactive: growth inhibition [1] -5.75% | growth inhibition [2] -1.54% | viability increase [3] -1.88% | viability [4] 97.5% | viability [5] 97.3% | inhibition [6] 0.895% | RAM network inhibition [7] 1.79%

COCCNS(=O)(=O)c1cccc2cccnc12
inactive: growth inhibition [1] -1.37% | growth inhibition [2] 12.8% | viability increase [3] -1.69% | viability [4] 97.8% | viability [5] 92.2% | inhibition [6] 2.52% | RAM network inhibition [7] 2.27%

COc1cccc(NC2=CC(=O)CC(C)(C)C2)c1
inactive: growth inhibition [1] 4.23% | growth inhibition [2] 0.02% | viability increase [3] -0.06% | viability [4] 95% | viability [5] 99.2% | inhibition [6] 0.5% | RAM network inhibition [7] 1.95%

C=CCSc1nnc(CSc2nc3sc4c(c3c(=O)[nH]2)CCCC4)n1-c1ccccc1
inactive: growth inhibition [1] 9.19% | growth inhibition [2] 37.7% | viability increase [3] 0.54% | viability [4] 93.2% | viability [5] 91.2% | inhibition [6] 1.42% | RAM network inhibition [7] 11%

C#CCn1c(=NC(=O)CN2C(=O)CCC2=O)sc2cccc(C)c21
inactive: growth inhibition [1] -15.5% | growth inhibition [2] -1.5% | viability increase [3] -3.32% | viability [4] 93.3% | viability [5] 88.8% | inhibition [6] 1.89% | RAM network inhibition [7] 2.03%

COc1ccc(N2CCN(C(=O)c3sc4nc(-c5ccc(F)cc5)cn4c3C)CC2)cc1
inactive: growth inhibition [1] -10.6% | growth inhibition [2] -19.7% | viability increase [3] -4.7% | viability [4] 102% | viability [5] 95.6% | inhibition [6] 2.24% | RAM network inhibition [7] 3.45%
